Shown are actives, neighbours in structure and some others; about 2.9% of the full set was active somewhere.
Statin myotox sup: protects C2C12 myotubes from simvastatin toxicity; ATP luminescence, 48 h; scaled: DMSO 0, geranylgeraniol control 100; rescue of ATP level, % at 7.49 µM; 330,000 tested, 0.78% active; AID 602340;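 active means mean ATP rescue above about 67%, or every replicate alone reaching that limit, limit read from the data, passing the limit was not always enough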;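 further: myotubes were challenged with 10 µM simvastatin during compound exposure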
DENV2 CPE: DENV2-induced cell death inhibition; CPE inhibition, % at 9.99 µM; DENV2-infected cells, cytopathic effect rescue, plate reader; 350,000 tested, 1.7% active; AID 651640; in the data active means CPE inhibition above about 20%, passing the limit was not always enough; tested in BHK-21 cells;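 further: 0% = median of neutral control wells and 100% = median of positive control wells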
S100A4 MyoIIA: inhibitors of human S100A4 binding to myosin IIA peptide; S100A4/TAMRA-MyoIIA peptide fluorescence polarization; P26447; 360,000 tested, 0.14% active; inhibition, % at 10.7 µM;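 active means mean inhibition of at least 70% across replicates, with every replicate also reaching that level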
Target sequence (P26447 whole entry, looked up): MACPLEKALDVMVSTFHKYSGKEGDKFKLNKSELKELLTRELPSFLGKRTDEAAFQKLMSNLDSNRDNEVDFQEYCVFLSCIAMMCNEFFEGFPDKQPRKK
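Test system – S100A4 monomer (human) · Compound – single-point compound testing · Schedule – 5 min incubation before reading · Probe or stimulus – TAMRA-labelled myosin IIA heavy-chain peptide probe, 5 nM · Benchmarks – neutral control DMSO, positive control TFP · Medium – Calcium-containing HEPES buffer, pH 7.2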
PGC1a acetyl inh: modulators of PGC1a acetylation; 350,000 tested, 0.17% active; U2OS PGC1a acetylation, AlphaScreen anti-acetyl-lysine; with virally co-expressed GCN5 acetyltransferase; inhibition, % at 15.6 µM; AID 651687;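 active means every replicate shows inhibition of at least 40%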;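 further: 0% = neutral control wells and 100% = positive control wells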
SIRT5 inh: inhibitors of human sirtuin-5 desuccinylase; 330,000 tested, 1.1% active; Q9NXA8; inhibition, % at 15 µM; Purified SirT5, succinyl-peptide AMC, trypsin-coupled fluorescence; in the data active means inhibition above about 15%
Target sequence (Q9NXA8 whole entry, looked up): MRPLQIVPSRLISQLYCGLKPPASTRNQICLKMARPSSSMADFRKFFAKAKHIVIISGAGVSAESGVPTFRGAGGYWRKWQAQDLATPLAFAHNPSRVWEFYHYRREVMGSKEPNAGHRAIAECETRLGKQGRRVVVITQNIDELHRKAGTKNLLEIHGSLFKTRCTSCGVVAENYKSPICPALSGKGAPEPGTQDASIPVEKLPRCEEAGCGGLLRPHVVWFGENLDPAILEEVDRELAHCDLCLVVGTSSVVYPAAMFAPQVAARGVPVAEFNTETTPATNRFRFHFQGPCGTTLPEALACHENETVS
Numbers without * were called inactive; ? = inconclusive; nt = not tested or not shown.

SMILES | Statin myotox sup | DENV2 CPE | S100A4 MyoIIA | PGC1a acetyl inh | SIRT5 inh
Cc1ccc(S(=O)(=O)N[C@H]2C=C[C@@H](CC(=O)NCCN3CCCCC3)O[C@H]2CO)cc1 | -1.0 | 0.2 | -17.1 | 104.7* | 0.2
O=C(C[C@@H]1C[C@H]2c3cc(NC(=O)Nc4ccccc4F)ccc3O[C@H]2[C@H](CO)O1)NCc1ccncc1 | 2.5 | 9.1 | 6.7 | 2.5 | -0.8
CC(C)CC#Cc1ccc2c(c1)O[C@H](CN(C)C(=O)c1cccc(F)c1)[C@@H](C)CN([C@@H](C)CO)S2(=O)=O | -17.0 | 24.3* | 3.1 | -3.7 | 17.7*
COc1ccc(OC)c(NC(=O)CCNC(=O)Cn2cnc3ccccc3c2=O)c1 | nt | 1.2 | -3.2 | 1.1 | -0.2
CC(C)n1c(SCC(=O)Nc2nc3c(s2)CCCC3)nc2c1c(=O)n(C)c(=O)n2C | 98.7* | nt | nt | -12.9 | nt
O=C1CN(C(=O)c2ccccc2F)C(c2ccccc2)c2cc(F)ccc2N1 (centres undefined) | 8.9 | -2.1 | -4.2 | -1.6 | -1.1
Cc1ccc(-c2cc(C(=O)N3CC4(C)CC3CC(C)(C)C4)no2)cc1 (centres undefined) | -2.1 | 1.4 | -2.1 | nt | -1.6
COCC(=O)Nc1ccc2c(c1)C(=O)N(C)C[C@H](OC)[C@@H](C)CN(Cc1ccccc1)[C@@H](C)CO2 | 8.8 | 26.2* | 3.9 | -13.5 | 5.0
COC(=O)C1=C(C)N(CC(C)C)C(=S)NC1c1cccc(F)c1 (centres undefined) | nt | 55.9* | -0.9 | nt | 2.1
O=C(c1ccccc1)N1CC2(C1)[C@@H](c1ccccc1)[C@@H](CO)N2CC1CC1 | nt | 21.4* | 1.8 | -5.4 | -2.8
C[C@H](CO)N1C[C@H](C)[C@@H](CN(C)C(=O)NC2CCCCC2)Oc2ccc(NS(=O)(=O)c3ccc(Cl)cc3)cc2CC1=O | 12.7 | 16.4 | -2.7 | 1.7 | 0.1
O=S(=O)(c1ccc(=S)[nH]c1)N1CCCCC1 | 4.2 | 2.1 | -15.7 | -0.9 | -3.3
CC(=O)N1N=C(c2cccs2)CC1c1ccc(Br)cc1 (centres undefined) | -1.2 | 1.6 | -2.0 | 1.8 | -0.7
CCC(=O)N1[C@H](CO)[C@@H](c2ccccc2)[C@@H]1CN(CC)C(=O)c1ccccc1 | 23.8 | -12.3 | -2.9 | -15.3 | -3.9
C[C@@H]1CN([C@@H](C)CO)C(=O)Cc2cc(NC(=O)Cc3ccccc3)ccc2O[C@H]1CN(C)S(=O)(=O)c1ccc(F)cc1 | 3.7 | -4.8 | -29.0 | -2.4 | 1.7
CCc1cc(Cn2nc(-c3ccccc3)cc2C(=O)NCC2CC2)on1 | 5.3 | 47.8* | -3.6 | -9.5 | nt
O=C(C[C@H]1CC[C@H](NC(=O)NC2CCCCC2)[C@H](CO)O1)NCc1ccc(Cl)cc1 | 0.8 | 7.4 | -20.3 | 53.6* | -0.6
CC(C)NC(=O)Nc1ccc2c(c1)C(=O)N([C@H](C)CO)C[C@H](C)[C@H](CN(C)Cc1ccc(C(=O)O)cc1)O2 | 26.5 | 5.3 | 3.2 | -2.7 | nt
Cc1cc(-c2nc3ncccc3o2)ccc1N | 99.8* | nt | nt | 5.0 | nt
COCc1cn(CC[C@H]2CC[C@H](NC(=O)CCN3CCCCC3)[C@H](CO)O2)nn1 | -6.7 | -2.7 | 1.1 | 0.0 | 2.6
COc1ccc(C(C(=O)NCc2ccccc2)n2c(-c3ccncc3)nc3ccccc32)cc1 (centres undefined) | nt | 22.0* | -0.4 | nt | nt
COc1ccc(S(=O)(=O)Nc2ccc3c(c2)C(=O)N([C@H](C)CO)C[C@@H](C)[C@H](CN(C)Cc2ccncc2)OCCCC[C@H](C)O3)cc1 | nt | -11.5 | -6.6 | 4.4 | 2.0
C=CCNS(=O)(=O)c1cccc2cc(C(=O)O)c(O)cc12 | -7.7 | nt | nt | 95.5* | nt
COc1cc(/C(C#N)=C/c2ccccc2)c([N+](=O)[O-])cc1OC | 84.0* | nt | nt | 9.7 | nt
COc1ccc(N=C2S/C(=C\c3cc(C)n(C)c3C)C(=O)N2CC(C)C)cc1 | 156.2* | nt | nt | -9.8 | nt
SMILES | Statin myotox sup | DENV2 CPE | S100A4 MyoIIA | PGC1a acetyl inh | SIRT5 inh
O=C(CSc1nnc2scc(-c3ccccc3)n12)c1ccc2c(c1)OCCO2 | 4.6 | 4.1 | 5.3 | nt | 0.8
CC(C)CC(C(=O)Nc1oc(-c2ccco2)c(-c2ccco2)c1C#N)N1C(=O)c2ccccc2C1=O (centres undefined) | 116.9* | nt | nt | -1.9 | nt
COc1ccc(Cl)c(OC)c1C(=O)NC(=O)Nc1nc(C)nc(C)n1 | -1.1 | -0.4 | 0.2 | 6.5 | -3.3
O=C(CN1CCOCC1)N1CCCCN2[C@H](C1)[C@H](c1ccc(-c3ccccc3)cc1)[C@@H]2CO | 14.6 | 3.9 | 13.7 | 6.9 | 21.3*
Cc1ccc(S(=O)(=O)Nc2ccc3c(c2)CC(=O)N([C@@H](C)CO)C[C@H](C)[C@H](CN(C)Cc2ccc(-c4ccccc4)cc2)O3)cc1 | 15.6 | ? | 21.4 | -0.4 | 18.0*
COCCNC(=O)C(=O)Nc1ccc(Br)cc1 | -19.5 | nt | nt | 0.6 | nt
CO[C@@H]1CN(C)C(=O)c2ccc(NC(=O)C3CCC3)cc2OC[C@H](C)NC[C@@H]1C | -5.3 | 34.3* | -0.7 | nt | -3.7
COc1cccc(NC(=O)N[C@H]2C=C[C@H](CC(=O)Nc3ccc(-c4ccccc4)cc3)O[C@H]2CO)c1 | 15.3 | 5.1 | 14.8 | 4.9 | 3.0
COc1ccccc1-n1c(C)cc(SC)c(C(C)=O)c1=S | 97.7* | nt | nt | 0.0 | nt
C[C@H](CO)N1C[C@H](C)[C@@H](CN(C)Cc2ccc(-c3ccccc3)cc2)Oc2ccc(NC(=O)Cn3cnnn3)cc2CC1=O | 89.0* | 2.0 | -12.1 | -1.6 | 12.4
Cc1ccc(S(=O)(=O)N(C)C[C@H]2Oc3ccc(NC(=O)Cn4cnnn4)cc3C(=O)N([C@H](C)CO)C[C@H]2C)cc1 | -5.9 | -7.4 | -2.0 | -3.5 | 2.3
Cc1csc(NC(=O)Cc2ccccc2[N+](=O)[O-])n1 | nt | -1.0 | -0.5 | 2.0 | 16.8*
COc1cccc(C#Cc2ccc3c(c2)[C@H]2[C@H](CCN2S(=O)(=O)c2cccc(OC)c2)[C@@H](CO)N3)c1 | nt | -4.8 | -5.5 | -9.4 | nt
C[C@@H]1CN([C@@H](C)CO)C(=O)c2cc(NS(=O)(=O)c3cccs3)ccc2O[C@H]1CN(C)Cc1ccccc1 | 31.8 | 4.4 | -5.7 | 13.7 | -2.6
